{"data": "Results from different studies", "target": "Death-associated protein kinase 3 (DAPK3, Homo sapiens, UniProt O43293)", "note": "Lines come from different studies, so protocols differ."}
{"Structure (SMILES)": "COc1cc(Cl)c(C(=O)N[C@@H](CN[C@H]2CC[C@@H](N)CC2)Cc2ccc(C#N)cc2)cc1-c1ccc(CN[C@H](C)c2ccc(C)cc2)o1", "test": "enzyme activity, inhibitor", "setting": "1 µM", "quantity": "remaining activity", "result": "89%"}
{"Structure (SMILES)": "CSc1cccnc1N1CCN(Cc2nc3ccccc3[nH]2)CC1", "test": "cell-free assay, competition with immobilised ligand", "setting": "1 µM", "quantity": "remaining binding", "result": "100%"}
{"Structure (SMILES)": "Cn1c2c(c3ccc(Cl)c(Cl)c31)C(C#N)C1(CCNCC1)NC2=O (racemic)", "test": "thermal stability, DSF", "setting": "10 µM", "quantity": "ΔTm", "result": "> 8 °C"}
{"Structure (SMILES)": "CN([C@@H]1CCc2c(CC(=O)O)c3ccccc3n2C1)S(=O)(=O)c1ccc(F)cc1", "test": "cell-free assay, competition with immobilised ligand", "setting": "1 µM", "quantity": "remaining binding", "result": "87%"}
{"Structure (SMILES)": "CCN(CC)c1ccc(C2=NNC(=O)CC2C)cc1[N+](=O)[O-] (stereo not shown)", "test": "enzyme activity, inhibitor", "setting": "10 µM", "quantity": "remaining activity", "result": "100%"}
{"Structure (SMILES)": "Cc1cc(NC(=O)c2cccc(S(F)(F)(F)(F)F)c2)cc(-n2ccn3nc(-c4cccnc4)cc23)c1", "test": "cell-free assay, competition with immobilised ligand", "setting": "1 µM", "quantity": "remaining binding", "result": "100%"}
{"Structure (SMILES)": "N#CCCc1ccc2c(c1)-c1[nH]c3ccc([N+](=O)[O-])cc3c1CC(=O)N2", "test": "cell-free assay", "setting": "0.5 µM", "quantity": "remaining signal", "result": "99.3%"}
{"Structure (SMILES)": "CCN(CC)CCNC(=O)c1c(C)[nH]c(/C=C2\\C(=O)Nc3ccc(F)cc32)c1C", "test": "enzyme activity, inhibitor", "setting": "0.3 µM", "quantity": "inhibition", "result": "35%"}
{"Structure (SMILES)": "COc1cc(-c2cn(C3CCc4ccccc4N(CC(F)(F)F)C3=O)nn2)ccc1-n1ccc(C)n1 (stereo not shown)", "test": "cell-free assay, competition with immobilised ligand", "setting": "1 µM", "quantity": "remaining binding", "result": "100%"}
{"Structure (SMILES)": "O=C(Nc1cnn(-c2csc(C(=O)NC3COC3)c2)c1)Nc1c(F)cccc1Cl", "test": "enzyme activity, inhibitor", "setting": "5 µM", "quantity": "remaining activity", "result": "108%"}
{"Structure (SMILES)": "Cc1ccc(NC(=O)c2ccc(C)c(C(F)(F)F)c2)cc1C#Cc1nn(C2CCC(O)CC2)c2ncnc(N)c12 (stereo not shown)", "test": "cell-free assay", "setting": "10 µM", "quantity": "remaining signal", "result": "110%"}
{"Structure (SMILES)": "Cc1nc(Cc2cccc(C(F)(F)F)c2)sc1-c1ccc(C(N)=O)nc1", "test": "cell-free assay, competition with immobilised ligand", "setting": "1 µM", "quantity": "remaining binding", "result": "88%"}
{"Structure (SMILES)": "CS(=O)(=O)CCNCc1ccc(-c2ccc3ncnc(Nc4ccc(OCc5cccc(F)c5)c(Cl)c4)c3c2)o1", "test": "cell-free assay", "setting": "0.5 µM", "quantity": "remaining signal", "result": "97.4%"}
{"Structure (SMILES)": "CC(C)(C)c1nc2c(s1)c1nc(N)ncc1c1ccc(NS(=O)(=O)c3c(F)cccc3F)c(F)c12", "test": "enzyme activity, inhibitor, radiometric", "setting": "1 µM", "quantity": "remaining activity", "result": "58%"}
{"Structure (SMILES)": "C#Cc1cccc(Nc2ncnc3cc(OCCOC)c(OCCOC)cc23)c1", "test": "cell-free assay", "setting": "0.5 µM", "quantity": "remaining signal", "result": "95.4%"}
{"Structure (SMILES)": "Nc1ncnc2occ(-c3ccc(NC(=O)Nc4cc(C(F)(F)F)ccc4F)cc3)c12", "test": "cell-free assay, inhibitor", "setting": "20 µM", "quantity": "remaining signal", "result": "7.9%"}
{"Structure (SMILES)": "Oc1cccc(-c2nc(N3CCOCC3)c3oc4ncccc4c3n2)c1", "test": "cell-free assay", "setting": "0.5 µM", "quantity": "remaining signal", "result": "93.1%"}
{"Structure (SMILES)": "Cc1ccc(Nc2nccc(N(C)c3ccc4c(C)n(C)nc4c3)n2)cc1S(N)(=O)=O", "test": "enzyme activity, inhibitor", "setting": "10 µM", "quantity": "inhibition", "result": "-2%"}
{"Structure (SMILES)": "COc1cc(-c2cc(-c3ccc(N4CCNCC4)cc3)cnc2C)cc(OC)c1OC", "test": "enzyme activity, inhibitor", "setting": "1 µM", "quantity": "inhibition", "result": "2%"}
{"Structure (SMILES)": "COc1cc2ncnc(Nc3ccc(Oc4ccccc4)cc3C)c2cc1OC", "test": "enzyme activity, inhibitor", "setting": "1 µM", "quantity": "inhibition", "result": "-4%"}
{"Structure (SMILES)": "C[C@H](c1ccc(F)cc1)N(Cc1cccc(C(=O)O)c1)C(=O)c1cnc2ccccc2c1", "test": "cell-free assay, competition with immobilised ligand", "setting": "1 µM", "quantity": "remaining binding", "result": "100%"}
{"Structure (SMILES)": "Cc1cnc(NC2CCOCC2)nc1-n1cnc(C(=O)NC(CN)c2cc(F)cc(Cl)c2)c1 (stereo not shown)", "test": "enzyme activity, inhibitor, radiometric", "setting": "1 µM", "quantity": "remaining activity", "result": "107%"}
